A short description of experiment [1]: Inhibition of trypsin after 30 mins preincubated for 5 mins before addition of substrate. The essentials: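 Trypsin enzyme solution at 1 mg/mL in 50 mM Tris-HCl/100 mM NaCl/1 mM CaCl₂. Substrate solution was 2 mM N-benzoyl-D,L-arginine-p-nitroanilide in buffer. Test sample in ethanol was diluted with buffer and preincubated with enzyme in buffer for 5 min at 37 °C before substrate addition. Color was read at 405 nm immediately and after 30 min at 37 °C.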

Experiment [2] can be described thus: Inhibition of Chymotrypsin after 30 mins preincubated for 5 mins before addition of substrate. The essentials:
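Chymotrypsin enzyme solution at 1 mg/mL in 50 mM Tris-HCl/100 mM NaCl/1 mM CaCl₂/1 mM HCl. Substrate solution was 2 mM […] in the same buffer. Samples were dissolved in ethanol and diluted in buffer. Enzyme, sample and buffer were preincubated 5 min at 37 °C, then substrate was added. Absorbance at 405 nm was read at once and after 30 min at 37 °C.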

A word on the IC50: it is the concentration at which inhibition is half-maximal. Read a low IC50 as greater potency.

As for `CC[C@H](C)[C@@H]1NC(=O)[C@H](Cc2ccc(O)cc2)N(C)C(=O)[C@H]([C@@H](C)CC)N2C(=O)[C@H](CC[C@H]2O)NC(=O)[C@H](CCCNC(=N)N)NC(=O)[C@@H](NC(=O)[C@@H](COS(=O)(=O)O)OS(=O)(=O)O)[C@@H](C)OC1=O`, the IC50 in experiment [1] is 2200 nM; in experiment [2], greater than 100000 nM.
On the same counts, the results for `CC[C@H](C)[C@H]1C(=O)N(C)[C@@H](Cc2ccc(OC)c(Cl)c2)C(=O)N[C@@H](C(C)C)C(=O)O[C@H](C)[C@H](NC(=O)[C@H](O)CO)C(=O)N[C@@H](CCCNC(=N)N)C(=O)N[C@H]2CC[C@@H](OC)N1C2=O` are 1100 nM and 2800 nM.
For the molecule `CC[C@H](C)[C@H]1C(=O)N(C)[C@@H](Cc2ccc(O)c(Cl)c2)C(=O)N[C@@H](C(C)C)C(=O)O[C@H](C)[C@H](NC(=O)[C@@H](COS(=O)(=O)O)OS(=O)(=O)O)C(=O)N[C@@H](CCCNC(=N)N)C(=O)N[C@H]2CC[C@@H](O)N1C2=O`, the IC50 was 1200 nM in experiment [1] and greater than 100000 nM in experiment [2].
Consider `CC[C@H](C)[C@@H]1NC(=O)[C@H](Cc2ccc(OC)c(Cl)c2)N(C)C(=O)[C@H]([C@@H](C)CC)N2C(=O)[C@H](CC[C@H]2O)NC(=O)[C@H](CCCNC(=N)N)NC(=O)[C@@H](NC(=O)[C@H](O)COS(=O)(=O)O)[C@@H](C)OC1=O`, for which the concentration for half-maximal inhibition (IC50) was determined as 700 nM in experiment [1] and 18200 nM in experiment [2].
On the same counts, the results for `CC[C@H](C)[C@@H]1NC(=O)[C@H](Cc2ccc(OC)c(Cl)c2)N(C)C(=O)[C@H]([C@@H](C)CC)N2C(=O)[C@H](CC[C@H]2O)NC(=O)[C@H](CCCNC(=N)N)NC(=O)[C@@H](NC(=O)[C@@H](COS(=O)(=O)O)OS(=O)(=O)O)[C@@H](C)OC1=O` are 1700 nM and greater than 100000 nM.
On the same counts, the results for `CC[C@H](C)[C@H]1C(=O)N(C)[C@@H](Cc2ccc(OC)c(Cl)c2)C(=O)N[C@@H](C(C)C)C(=O)O[C@H](C)[C@H](NC(=O)[C@H](O)CO)C(=O)N[C@@H](CCCNC(=N)N)C(=O)N[C@H]2CC[C@@H](O)N1C2=O` are 3500 nM and 19600 nM.

(Values after ChEMBL document CHEMBL1154207, “Protease inhibitors from a water bloom of the cyanobacterium Microcystis aeruginosa” (J Nat Prod, 2009).)
